TRPML3 ag: human TRPML3 channel agonists, primary screen, cell-based, HEK293 TRPML3-YFP, Fluo-8 calcium fluorescence, 3 µM. 100% = the carbachol control signal. activation, % at 3 µM. 0.29% of 220,000 active. AID 1448, 2008. Mucolipin-3 (Homo sapiens), Q8TDD5;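 active = activation above its plate's cutoff, the mean activation of the plate's test wells plus 3 SD, cut at about 12% in these data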;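 also: 0% = DMSO only wells and 100% = carbachol wells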
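Test system: HEK293 cells stably carrying human TRPML3-YFP; Doses: single dose, 3 µM final nominal compound, 0.3% DMSO final; Schedule: dye loading 1 h 37 °C then 30 min ambient, 125 s read; Technique: Fluo-8 calcium fluorescence; Benchmarks: high control carbachol 87 µM, low control DMSO.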
ABCG2 block: ABCG2 efflux pump inhibitors, primary screen, multiplex with ABCB1, IgMXP3 cells, flow cytometry. Broad substrate specificity ATP-binding cassette transporter ABCG2 (Homo sapiens), Q9UNQ0. JC-1 efflux. inhibition, % at 6.6 µM. 0.1% of 190,000 active;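 active = inhibition above 80%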;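 also: 0% = DMSO and 100% = nicardipine control wells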
Target sequence (Q9UNQ0 whole entry, looked up): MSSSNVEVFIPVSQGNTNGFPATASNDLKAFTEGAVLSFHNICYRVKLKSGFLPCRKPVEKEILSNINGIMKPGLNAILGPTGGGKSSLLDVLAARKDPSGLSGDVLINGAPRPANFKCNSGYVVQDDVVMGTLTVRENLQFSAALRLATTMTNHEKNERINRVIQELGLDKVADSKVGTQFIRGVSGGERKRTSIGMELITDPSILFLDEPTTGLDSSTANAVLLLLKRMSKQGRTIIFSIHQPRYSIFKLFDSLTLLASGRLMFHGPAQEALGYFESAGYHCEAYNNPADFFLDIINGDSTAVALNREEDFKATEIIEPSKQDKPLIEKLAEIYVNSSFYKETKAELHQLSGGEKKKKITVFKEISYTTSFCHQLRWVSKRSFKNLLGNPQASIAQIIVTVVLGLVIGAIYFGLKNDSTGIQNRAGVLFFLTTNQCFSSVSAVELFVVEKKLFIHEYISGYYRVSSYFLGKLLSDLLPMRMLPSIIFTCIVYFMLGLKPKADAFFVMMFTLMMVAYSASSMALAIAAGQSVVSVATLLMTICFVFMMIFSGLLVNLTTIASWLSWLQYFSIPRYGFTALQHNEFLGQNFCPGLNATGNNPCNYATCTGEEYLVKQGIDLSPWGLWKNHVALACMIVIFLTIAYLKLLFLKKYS
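Incubation: cells with compound and JC-1, 10 min at 25 °C, rotating, no wash / Test system: IgMXP3 (ABCG2) plus far-red-tagged CCRF-Adr (ABCB1) cells / Compound dosing: one concentration, 6.6 µM final / Also added: JC-1 fluorescent substrate / Evaluation: efflux inhibition in percent versus controls / Detection: flow cytometry, 530 nm JC-1 signal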
ABCB1 block: ABCB1 efflux pump inhibitors, primary screen, cell-based, multiplex, flow cytometry, ABCG2 counter-screen; inhibition, % at 6.6 µM; CCRF-Adr cells, JC-1 efflux; 0.067% of 190,000 active; ATP-dependent translocase ABCB1 (Homo sapiens), P08183; in the data active = inhibition above about 40%;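 also: 0% = vehicle and 100% = reference inhibitor; higher value means more JC-1 retained so stronger ABCB1 efflux block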
Biofilm kill mix: clotrimazole potentiators killing C. albicans biofilm, primary screen, 4-compound mixtures; C. albicans biofilm persisters + clotrimazole, fluorescence viability; primary screen in compound mixtures of four per well; inhibition, % at 7.6 µM; 0.02% of 120,000 active;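 active = inhibition above 30.3% in the primary screen of four-compound pools, then above 30% when the compound was retested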;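 also: compounds exposed to preformed 24 h biofilms for 48 h; 0% = untreated biofilm control and 100% = clotrimazole plus chlorhexidine kill blank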
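System: C. albicans CAF4-2 wild-type biofilms; Medium: RPMI/MOPS medium, pH 7.0; Reagent: Clotrimazole, 50 µg/mL; Times: biofilm formation 24 h, compound exposure 48 h, 37 °C; Detection: 2-h Alamar Blue fluorescence, 535/590 nm excitation/emission; Evaluation: percent inhibition of biofilm viability.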
ROMK primary: ROMK potassium channel modulators, primary screen, cell-based, thallium flux, MLSMR library. ATP-sensitive inward rectifier potassium channel 1 (Homo sapiens), P48048. Tet-inducible ROMK, thallium flux fluorescence; actives lie on both sides. B-score at 10 µM. 2% of 130,000 active. AID 1918, 2009;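 active = signal ratio slope over the read window, or its plate-corrected B-score, at least 3 SD from the plate mean, either direction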;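 also: B-score of the F/F0 ratio slope over 7 to 12 s after thallium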
TRPN1 ag: zebrafish TRPN1 channel agonists, primary screen, cell-based, HEK293, calcium fluorescence; transient receptor potential cation channel N1 (TRPN1/NompC), Danio rerio; HEK293 zebrafish TRPN1-YFP, Fluo-8 calcium fluorescence; 100% = response to 87 µM carbachol; activation, % at 3 µM; 0.18% of 220,000 active; AID 1424, 2008;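 active = activation above its plate's cutoff, the mean activation of test wells on that plate plus 3 SD, cut at about 19% in these data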;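 also: 0% = DMSO alone and 100% = 87 µM carbachol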
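Material: zebrafish TRPN1-YFP in HEK293 cells; Doses: single test compound dose, 3 µM nominal, 0.3% DMSO; Timing: dye loading 1 h at 37 °C, then 30 min room temperature; Technique: intracellular calcium fluorescence with Fluo-8; Benchmarks: high carbachol 87 µM, low DMSO alone.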
ABCB1 confirm: ABCB1 efflux pump inhibitors, confirmation, cell-based, single point, ABCG2 counter-screen; inhibition, % at 6.6 µM; shares compounds with ABCG2 block; AID 1451, 2008; 7% of 270 active; CCRF-Adr cells, JC-1 efflux, flow cytometry;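 active = inhibition of pump activity above 50%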;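 also: 0% = DMSO and 100% = nicardipine full pump inhibition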
ABCG2 single pt: ABCG2 efflux pump inhibitors, confirmation, single point, IgMXP3 cells, ABCB1 counter-screen paired. shares compounds with ABCG2 block. JC-1 efflux, flow cytometry. inhibition, % at 6.6 µM. 6% of 270 active. AID 1453, 2008;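 active = inhibition above 50%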;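 also: 0% = DMSO wells and 100% = nicardipine pump inhibitor wells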
IgMXP3 autofluor: compound autofluorescence in ABCG2-expressing IgMXP3 cells, confirmation, artefact control for ABC transporter inhibitor project, cell-based, 488/530 nm, flow cytometry. shares compounds with ABCG2 block. compound autofluorescence 488/530 nm; stronger effect = higher value. fluorescence at 6.6 µM. 30% of 270 active. AID 1480, 2009;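 active = fluorescence in ABCG2-expressing cells above the plate's control-well mean plus 3 SD, cut at about 15 in these data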;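 also: median cell fluorescence with compound minus that of DMSO-treated control cells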
CCRF-Adr fluor: compound autofluorescence in ABCB1-expressing CCRF-Adr cells, confirmation, artefact control for ABC transporter inhibitor project, cell-based, 488/530 nm, flow cytometry | 30% of 270 active | compound autofluorescence 488/530 nm; stronger effect = higher value | shares compounds with ABCG2 block | fluorescence at 6.6 µM;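 active = fluorescence beyond the plate control mean plus 3 SD, with a fluorescence-to-maximum score over 2, cut at about 25 in these data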
* hit, by the source's call. This excerpt belongs to a sample that is enriched for hits.

COc1cccc(C(=O)N(Cc2nc(-c3cccc(C)c3)no2)C(C)C)c1OC was read as TRPML3 ag -1, ABCG2 block 3, ABCB1 block 1, ROMK primary -0.91 and TRPN1 ag -1.
N#CC(C#N)=C1C=C2C=C(N3CCCCC3)CCC2CC1 (centres undefined) was read as TRPML3 ag 380*, ABCG2 block 51, ABCB1 block 170*, Biofilm kill mix 8, TRPN1 ag active, ABCB1 confirm 62*, ABCG2 single pt 62*, IgMXP3 autofluor 17* and CCRF-Adr fluor 67*.
Fc1ccccc1CSc1ncnc2sc3c(c12)CCCC3 was read as TRPML3 ag 1, ABCG2 block 4, ABCB1 block 0, Biofilm kill mix 16, ROMK primary -0.76 and TRPN1 ag -1.
For Cc1ccc(N(CCCCN2C(=O)c3ccccc3C2=O)C(=O)c2ccc(Cl)s2)cc1 the results were TRPML3 ag 0, ABCG2 block 67, ABCB1 block 7, Biofilm kill mix 11, TRPN1 ag 0, ABCB1 confirm 11, ABCG2 single pt 21, IgMXP3 autofluor -2.2 and CCRF-Adr fluor -4.6.
For COc1cc(/C=C2/CCc3ccccc3C2=O)cc(OC)c1OC the results were TRPML3 ag -1, ABCG2 block 87*, ABCB1 block 7, Biofilm kill mix 25, TRPN1 ag -1, ABCB1 confirm 2, ABCG2 single pt 44, IgMXP3 autofluor -1.6 and CCRF-Adr fluor -1.7.
`N#C/C(=C/c1ccc(N2CCCCC2)o1)C(=O)Nc1ccc2ccccc2c1` gave TRPML3 ag 22*, ABCG2 block active, ABCB1 block 134*, Biofilm kill mix 17, TRPN1 ag 40*, ABCB1 confirm -144, ABCG2 single pt -90, IgMXP3 autofluor 397* and CCRF-Adr fluor 624*.
For CCOc1cc(CNn2cnnc2SCC(=O)NC(C)(C)C)ccc1OCC(=O)NC(C)(C)C the results were TRPML3 ag 1, ABCG2 block 3, ABCB1 block 0, Biofilm kill mix 9, ROMK primary 0.32 and TRPN1 ag 0.
O=C(c1sc2cc(F)ccc2c1Cl)N1CCN(c2ccccc2)CC1 was read as TRPML3 ag 0, ABCG2 block 3, ABCB1 block 13, Biofilm kill mix 14, ROMK primary 0.16 and TRPN1 ag 1.
CCOc1ccc(OCC)c(NC(=O)CN2CCN(c3cccc(C)c3)CC2)c1 was read as TRPML3 ag 1, ABCG2 block 74, ABCB1 block 3, ROMK primary -0.16, TRPN1 ag 2, ABCB1 confirm 10, ABCG2 single pt 30, IgMXP3 autofluor 1.7 and CCRF-Adr fluor 4.5.
Screening CN(c1ccccc1)S(=O)(=O)c1cc(C(=O)OCC(N)=O)ccc1Cl returned TRPML3 ag 0, ABCG2 block -1, ABCB1 block 0, Biofilm kill mix -12, ROMK primary -0.52 and TRPN1 ag 0.
Screening CCN(Cc1ccccc1)C(=O)c1ccc(Cl)cc1[N+](=O)[O-] returned TRPML3 ag 0, ABCG2 block 0, ABCB1 block 0, Biofilm kill mix 22, ROMK primary -0.72 and TRPN1 ag -2.
CCC(Cc1ccccc1)n1c(=S)[nH]c2ccccc2c1=O (centres undefined) was read as TRPML3 ag 0, ABCG2 block 100*, ABCB1 block 31, Biofilm kill mix 6, ROMK primary -0.24, TRPN1 ag -1, ABCB1 confirm -10, ABCG2 single pt 3, IgMXP3 autofluor 23* and CCRF-Adr fluor 57*.
For O=C(Cc1ccc([N+](=O)[O-])cc1)NCc1ccc2c(c1)OCO2 the results were TRPML3 ag 1, ABCG2 block 8, ABCB1 block 1, Biofilm kill mix 5 and TRPN1 ag -1.
`CC12COC3(C(=O)Nc4ccc([N+](=O)[O-])cc4)CC1CCC32C` (centres undefined) gave TRPML3 ag 0, ABCG2 block 112*, ABCB1 block 3, Biofilm kill mix 5, ROMK primary 0.55, TRPN1 ag -1, ABCB1 confirm 3, ABCG2 single pt 40, IgMXP3 autofluor -2.3 and CCRF-Adr fluor -4.5.
`Cc1csc2c(N3CCN(C(=O)Nc4ccccc4)CC3)ncnc12` gave TRPML3 ag 4, Biofilm kill mix 12, ROMK primary -0.56 and TRPN1 ag 8.
`CCCCN1/C(=C/c2ccc3ccccc3[n+]2CC)Sc2ccccc21` gave TRPML3 ag 21*, ABCG2 block 121*, ABCB1 block 20, Biofilm kill mix 11, TRPN1 ag 52*, ABCB1 confirm 73*, ABCG2 single pt 8, IgMXP3 autofluor 256* and CCRF-Adr fluor 337*.
`CCN1/C(=C/C=C/c2oc3ccc4ccccc4c3[n+]2CC)Oc2ccc3ccccc3c21` gave TRPML3 ag 31*, ABCG2 block 184*, ABCB1 block 24, Biofilm kill mix 24, TRPN1 ag 73*, ABCB1 confirm 69*, ABCG2 single pt -37, IgMXP3 autofluor 546* and CCRF-Adr fluor 228*.
`Cc1cc(C)n(-c2ccc(Cl)c(C(=O)Nc3cc(C(F)(F)F)ccc3Cl)n2)n1` gave TRPML3 ag 1, ABCG2 block 116*, ABCB1 block 9, Biofilm kill mix 16, TRPN1 ag 2, ABCB1 confirm 5, ABCG2 single pt 15, IgMXP3 autofluor -1.1 and CCRF-Adr fluor -1.5.
For CCN(CC)C1=CC2=CC(=C(C#N)C#N)CCC2CC1 (centres undefined) the results were TRPML3 ag 298*, ABCG2 block 43, ABCB1 block 84*, Biofilm kill mix 11, TRPN1 ag 332*, ABCB1 confirm 24, ABCG2 single pt 74*, IgMXP3 autofluor 19* and CCRF-Adr fluor 40*.

Source: PubChem (several laboratories)
